Results from ChEMBL document CHEMBL1152807 (J Med Chem, 2009).
The source made the active and inactive calls. The calls are words filed in the database; no cut-off is given here.

Key:
Blood = experiment: Inhibition of TNFalpha production in LPS-stimulated human whole blood preincubated before LPS challenge measured after 4 hrs by enzyme immunoassay; type: functional, tissue-based
Phosphodiesterase 4 = Phosphodiesterase 4 (Homo sapiens, UniProt P27815+Q08499+Q07343+Q08493); experiment: Inhibition of human PDE4; type: protein assay
How it was run: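 PDE4 enzyme was isolated from U937 cells, following a previously reported method.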

[1] = Ratio of IC50 for TNFalpha production in LPS-stimulated human whole blood to IC50 for TNFalpha production in LPS-stimulated human PBMC; type: functional
PBMC = experiment: Inhibition of TNFalpha production in LPS-stimulated human PBMC preincubated before LPS challenge measured after 4 hrs by enzyme immunoassay; type: functional, cell-based
[2] = AUC in rat at 10 mg/kg, po; type: ADME, organism-based; parameters: dose 10 mg/kg, route oral; conditions: plasma
How it was run: (§1)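 Pharmacokinetics were determined in female rats after oral and intravenous administration.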

Rattus norvegicus [3] = experiment: Antiinflammatory activity in po dosed rat assessed as inhibition of LPS-induced neutrophilia in bronchoalveolar lavage fluid; type: functional; conditions: Lung
How it was run: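 Rat in vivo model: rats were dosed orally and neutrophilia was induced with LPS. Neutrophils were counted in bronchoalveolar lavage fluid and an ED50 for inhibition was determined.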

Rattus norvegicus [4] = experiment: Antiinflammatory activity in rat assessed as inhibition of LPS-induced TNFalpha production at 0.01 mg/kg, po; type: functional, organism-based; parameters: dose 0.01 mg/kg
Cytochrome P450 2C9 = Cytochrome P450 2C9 (Homo sapiens, UniProt P11712); experiment: Inhibition of CYP2C9; type: ADME
Chain of Cytochrome P450 2C9 (P11712 whole entry): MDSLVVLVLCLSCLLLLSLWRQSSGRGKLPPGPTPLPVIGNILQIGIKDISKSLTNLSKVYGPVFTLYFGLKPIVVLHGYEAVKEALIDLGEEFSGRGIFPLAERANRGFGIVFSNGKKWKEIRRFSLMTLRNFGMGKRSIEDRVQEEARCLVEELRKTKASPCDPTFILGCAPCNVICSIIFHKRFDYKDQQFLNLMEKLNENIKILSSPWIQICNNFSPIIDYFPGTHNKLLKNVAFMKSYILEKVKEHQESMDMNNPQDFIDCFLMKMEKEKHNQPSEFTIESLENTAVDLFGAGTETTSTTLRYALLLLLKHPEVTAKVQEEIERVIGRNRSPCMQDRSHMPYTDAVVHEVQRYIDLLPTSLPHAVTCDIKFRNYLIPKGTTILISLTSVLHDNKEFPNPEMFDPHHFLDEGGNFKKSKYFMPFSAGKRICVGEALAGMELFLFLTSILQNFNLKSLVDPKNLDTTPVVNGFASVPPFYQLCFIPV

Cytochrome P450 2C19 = Cytochrome P450 2C19 (Homo sapiens, UniProt P33261); experiment: Inhibition of CYP2C19; type: ADME
Chain of Cytochrome P450 2C19 (P33261 whole entry): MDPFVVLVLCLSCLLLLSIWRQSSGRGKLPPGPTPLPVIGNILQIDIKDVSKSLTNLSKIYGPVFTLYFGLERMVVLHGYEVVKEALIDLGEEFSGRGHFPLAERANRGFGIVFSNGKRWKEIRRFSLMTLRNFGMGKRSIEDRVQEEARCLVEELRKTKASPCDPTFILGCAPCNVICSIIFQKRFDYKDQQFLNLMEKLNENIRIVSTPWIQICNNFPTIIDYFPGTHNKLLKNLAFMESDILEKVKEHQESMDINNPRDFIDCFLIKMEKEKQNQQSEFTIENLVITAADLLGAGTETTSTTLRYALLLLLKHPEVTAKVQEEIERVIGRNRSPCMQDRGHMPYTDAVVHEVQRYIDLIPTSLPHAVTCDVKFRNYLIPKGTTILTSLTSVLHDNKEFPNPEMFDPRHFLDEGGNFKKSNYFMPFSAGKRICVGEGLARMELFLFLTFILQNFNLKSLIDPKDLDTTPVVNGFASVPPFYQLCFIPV

[5] = Volume of distribution at steady state in rat at 5 mg/kg, iv; type: ADME, organism-based; parameters: dose 5 mg/kg, route intravenous; conditions: in vivo, read-out: Vdss; how it was run: as §1
[6] = Half life in rat at 10 mg/kg, po; type: ADME, organism-based; parameters: dose 10 mg/kg, route oral; conditions: in vivo; how it was run: as §1
[7] = Metabolic stability in human microsomes assessed as half life; type: ADME, Microsome
[8] = Cmax in rat at 10 mg/kg, po; type: ADME, organism-based; parameters: dose 10 mg/kg, route oral; conditions: in vivo; how it was run: as §1
[9] = Protein binding in human plasma; type: ADME, cell-free; conditions: read-out: PPB (converted)
[10] = Clearance in rat at 5 mg/kg, iv; type: ADME, organism-based; parameters: dose 5 mg/kg, route intravenous; conditions: in vivo; how it was run: as §1
[11] = AUC in rat at 5 mg/kg, iv; type: ADME, organism-based; parameters: dose 5 mg/kg, route intravenous; conditions: plasma; how it was run: as §1
Cytochrome P450 3A4 = Cytochrome P450 3A4 (Homo sapiens, UniProt P08684); experiment: Inhibition of CYP3A4; type: ADME
Chain of Cytochrome P450 3A4 (P08684 whole entry): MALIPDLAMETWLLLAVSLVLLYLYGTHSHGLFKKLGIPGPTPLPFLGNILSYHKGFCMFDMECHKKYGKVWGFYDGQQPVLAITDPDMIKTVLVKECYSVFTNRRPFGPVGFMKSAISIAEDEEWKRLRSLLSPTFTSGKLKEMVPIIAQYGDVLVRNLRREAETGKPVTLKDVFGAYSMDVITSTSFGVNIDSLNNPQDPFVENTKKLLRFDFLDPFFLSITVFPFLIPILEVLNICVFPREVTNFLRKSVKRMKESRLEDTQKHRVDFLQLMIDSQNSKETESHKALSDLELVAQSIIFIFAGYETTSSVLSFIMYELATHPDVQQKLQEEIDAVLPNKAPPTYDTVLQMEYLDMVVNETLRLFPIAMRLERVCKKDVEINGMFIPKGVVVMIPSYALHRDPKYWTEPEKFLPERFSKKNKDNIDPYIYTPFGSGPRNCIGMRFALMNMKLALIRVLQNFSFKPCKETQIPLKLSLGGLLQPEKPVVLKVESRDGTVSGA

Cytochrome P450 2D6 = Cytochrome P450 2D6 (Homo sapiens, UniProt P10635); experiment: Inhibition of CYP2D6; type: ADME
Chain of Cytochrome P450 2D6 (P10635 whole entry): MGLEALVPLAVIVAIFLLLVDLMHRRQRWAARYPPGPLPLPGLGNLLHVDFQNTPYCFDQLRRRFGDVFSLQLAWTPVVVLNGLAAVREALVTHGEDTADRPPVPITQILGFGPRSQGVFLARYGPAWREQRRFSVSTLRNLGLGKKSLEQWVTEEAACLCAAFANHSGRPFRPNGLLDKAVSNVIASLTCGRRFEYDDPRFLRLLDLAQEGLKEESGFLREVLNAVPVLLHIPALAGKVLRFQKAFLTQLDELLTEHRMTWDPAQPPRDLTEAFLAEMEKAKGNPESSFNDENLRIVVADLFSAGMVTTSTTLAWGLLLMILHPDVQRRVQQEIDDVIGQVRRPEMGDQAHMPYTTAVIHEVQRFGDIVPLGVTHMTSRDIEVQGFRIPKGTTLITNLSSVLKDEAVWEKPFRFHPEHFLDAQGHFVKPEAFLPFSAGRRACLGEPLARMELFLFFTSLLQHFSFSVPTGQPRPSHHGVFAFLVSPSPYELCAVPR

Cytochrome P450 1A2 = target: T1, Cytochrome P450 1A2 (Homo sapiens, UniProt P05177); experiment: Inhibition of CYP1A2; type: ADME
T1 sequence (P05177 whole entry): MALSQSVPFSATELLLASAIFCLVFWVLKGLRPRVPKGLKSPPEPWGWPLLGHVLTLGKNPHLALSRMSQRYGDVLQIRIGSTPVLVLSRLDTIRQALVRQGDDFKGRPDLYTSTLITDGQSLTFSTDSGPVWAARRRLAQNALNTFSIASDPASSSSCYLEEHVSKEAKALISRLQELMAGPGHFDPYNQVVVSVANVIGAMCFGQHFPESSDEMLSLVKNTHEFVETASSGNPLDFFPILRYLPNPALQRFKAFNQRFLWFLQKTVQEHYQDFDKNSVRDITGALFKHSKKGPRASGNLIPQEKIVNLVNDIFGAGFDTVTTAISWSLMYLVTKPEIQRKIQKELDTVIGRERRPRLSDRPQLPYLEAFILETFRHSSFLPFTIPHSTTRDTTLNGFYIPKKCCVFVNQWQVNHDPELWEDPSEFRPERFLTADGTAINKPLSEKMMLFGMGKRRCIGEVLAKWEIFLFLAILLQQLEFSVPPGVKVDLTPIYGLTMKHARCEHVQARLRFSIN

Rattus norvegicus [12] = experiment: Antiinflammatory activity in po dosed rat assessed as inhibition of LPS-induced TNFalpha production; type: functional
How it was run: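 Rat in vivo model: rats were dosed orally and TNF-α production was induced with LPS. Inhibition of TNF-α production was measured and an ED50 was determined.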

[13] = Half life in rat at 5 mg/kg, iv; type: ADME, organism-based; parameters: dose 5 mg/kg, route intravenous; conditions: in vivo; how it was run: as §1
[14] = Oral bioavailability in rat at 10 mg/kg; type: ADME, organism-based; conditions: in vivo; how it was run: as §1
[15] = Cmax in rat at 5 mg/kg, iv; type: ADME, organism-based; parameters: dose 5 mg/kg, route intravenous; conditions: in vivo; how it was run: as §1
Rattus norvegicus [16] = experiment: Antiinflammatory activity in po dosed BN rat late airway inflammatory model assessed as inhibition of ovalbumin-induced cell infiltration in bronchoalveolar lavage fluid measured 48 hrs after ovalbumin challenge; type: functional; conditions: Lung

| Structure (SMILES) | IC50 (Blood) [nM] | IC50 (Phosphodiesterase 4) [nM] | IC50 (PBMC) [nM] | further results |
| --- | --- | --- | --- | --- |
| CCOc1cc(C(CS(C)(=O)=O)N2C(=O)c3cccc(N(C)C)c3C2=O)ccc1OC (racemic) | 1400 | 120 | 220 | Ratio IC50 [1]: 6 |
| CCOc1cc(C(CC#N)N2C(=O)c3ccccc3C2=O)ccc1OC (stereo unspecified) | 490 | 40 | 240 |  |
| CCOc1cc(C(CS(C)(=O)=O)N2C(=O)c3cccc(N)c3C2=O)ccc1OC (racemic) | 2200 | 120 | 370 | Ratio IC50 [1]: 6 |
| COc1ccc(C(CS(C)(=O)=O)N2C(=O)c3ccccc3C2=O)cc1OC1CCCC1 (stereo unspecified) |  | 260 | 1500 |  |
| CCOc1cc(C(CS(C)(=O)=O)N2C(=O)c3cccc(O)c3C2=O)ccc1OC (racemic) |  | 820 | 1470 |  |
| COC(=O)CC(c1ccc(OC)c(OC2CCCC2)c1)N1C(=O)c2ccccc2C1=O (stereo unspecified) |  | 1600 | 1700 |  |
| CCOc1cc(C(CC(=O)OC)N2C(=O)c3ccccc3C2=O)ccc1OC (stereo unspecified) | 4000 | 220 |  |  |
| CCOc1cc(C(CS(C)(=O)=O)N2C(=O)c3ccccc3C2=O)ccc1OC (stereo unspecified) | 2500 | 220 | 1300 |  |
| CCOc1cc([C@H](CS(C)(=O)=O)N2C(=O)c3cccc(NC(C)=O)c3C2=O)ccc1OC |  |  | 370 |  |
| CCOc1cc(C(CC(=O)O)N2C(=O)c3ccccc3C2=O)ccc1OC (stereo unspecified) |  | 1300 | 35000 |  |
| CCOc1cc([C@@H](CS(C)(=O)=O)N2C(=O)c3cccc(NC(C)=O)c3C2=O)ccc1OC | 110 |  | 77 | AUC [2]: 14000 ng·h/mL; ED50 (Rattus norvegicus [3]): 0.3 mg/kg; Activity (Rattus norvegicus [4]): Active; IC50 (Cytochrome P450 2C9): > 10000 nM; IC50 (Cytochrome P450 2C19): > 10000 nM; Vd [5]: 2 L/kg; half-life [6]: 5 h; half-life [7]: > 1 h; Cmax [8]: 1100 ng/mL; fraction unbound [9]: 0.1; clearance [10]: 8.33 mL/min/kg; AUC [11]: 11000 ng·h/mL; IC50 (Cytochrome P450 3A4): > 10000 nM; IC50 (Cytochrome P450 2D6): > 10000 nM; IC50 (Cytochrome P450 1A2): > 10000 nM; ED50 (Rattus norvegicus [12]): 0.03 mg/kg; half-life [13]: 3 h; bioavailability [14]: 64%; Cmax [15]: 6600 ng/mL |
| O=C(Nc1c(Cl)cncc1Cl)c1ccc(OC(F)F)c(OCC2CC2)c1 [ROFLUMILAST] |  |  | 0.02 | ED50 (Rattus norvegicus [16]): 0.9 mg/kg |

Further lines, with some results ahead:

| IC50 (Blood) [nM] | IC50 (Phosphodiesterase 4) [nM] | Structure (SMILES) | IC50 (PBMC) [nM] | further results |
| --- | --- | --- | --- | --- |
|  | 340 | COc1ccc(C(CC#N)N2C(=O)c3ccccc3C2=O)cc1OC1CCCC1 (stereo unspecified) |  |  |
|  | 690 | CCOc1cc(C(CS(C)(=O)=O)N2C(=O)c3cccc(OC)c3C2=O)ccc1OC (racemic) | 340 |  |
| 1600 | 130 | CCOc1cc(C(CC#N)N2C(=O)c3cccc(NC(C)=O)c3C2=O)ccc1OC (racemic) | 440 |  |
|  | 340 | COc1ccc(C(CC(=O)O)N2C(=O)c3ccccc3C2=O)cc1OC1CCCC1 (stereo unspecified) | 36000 |  |
| 440 |  | CCOc1cc(C(CS(C)(=O)=O)N2C(=O)c3cccc(NC(C)=O)c3C2=O)ccc1OC (racemic) | 190 |  |
| 2400 | 68 | CCOc1cc(C(CS(C)(=O)=O)N2C(=O)c3cccc(C)c3C2=O)ccc1OC (racemic) | 270 | Ratio IC50 [1]: 9 |
| 10500 | 1900 | CCOc1cc(C(CC(N)=O)N2C(=O)c3ccccc3C2=O)ccc1OC (stereo unspecified) |  |  |
|  | 710 | CCOc1cc([C@@H](CC(N)=O)N2C(=O)c3cccc(NC(C)=O)c3C2=O)ccc1OC | 3000 |  |
